Measured values: ChEMBL document CHEMBL1155193, “Acyloxymethyl esterification of nodularin-R and microcystin-LA produces inactive protoxins that become reactivated and produce apoptosis inside intact cells” (J Med Chem, 2009)
Activity calls are given as the source filed them. No cut-off for these calls is given here. Starred links: 1 amine or outer side, 2 acyl side, 3 side chain; linkers in the order of their positions; H or OH if unused. Positions of bridges follow the written chain, without caps; N, C: chain ends. Non-standard residues stand in square brackets, D forms with d. Residues, ends and D or L forms follow the SMILES beside them. Adda = CO[C@@H](Cc1ccccc1)[C@@H](C)/C=C(C)/C=C/[C@H](N[*:1])[C@H](C)C(=O)[*:2]; X1 = CC(C)C[C@H](N[*:1])C(=O)C[C@@H](C(=O)O)[C@H](C)C(=O)[*:2]; dAsp(3S-Me) = C[C@H](C(=O)[*:3])[C@@H](N[*:1])C(=O)[*:2]; d(γGlu) = O=C(O)[C@@H](CCC(=O)[*:2])N[*:1]; NMeDha = C=C(NC)C(=O)O

How the values were obtained:
[1] = system: NIH3T3; test: Induction of apoptosis in Swiss mouse 3T3 cells assessed as appearance of apoptotic morphology at 100 uM injected directly into intact cells after 3 hrs by Hoechst 33342 staining-based fluorescence microscopy in presence of esterase; assay type: cell-based; details: nih3t3, 3 h
[2] = system: Hepatocyte; test: Cytotoxicity against Wistar rat hepatocytes harboring transporter Oatp1b2 assessed as appearance of polarized cell blebbing at 0.2 uM after 90 mins by differential interference contrast microscopy; assay type: ADME, cell-based; details: 1.5 h
[3] = Stability assessed as formation of nodularin-R by HPLC analysis in presence of pig liver esterase; assay type: ADME; details: isolated protein
[4] = system: NIH3T3; test: Induction of apoptosis in Swiss mouse 3T3 cells up to 120 uM after 3 hrs by Hoechst 33342 staining-based fluorescence microscopy; assay type: cell-based; details: nih3t3, 3 h
How it was run: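 Swiss 3T3 mouse fibroblasts kept in RPMI with 10% FCS at 37 °C, 5% CO₂. About 7000 cells per well were exposed to various toxin concentrations for 3 h in fresh serum-free medium. The incubation was stopped with buffered formaldehyde containing Hoechst 33342, and apoptosis was scored by fluorescence and DIC microscopy. Mean ± SEM of three experiments.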

[5] = Lipophilicity, logD at pH 7.4; assay type: physicochemical; details: buffer
How it was run: (§1)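 In silico estimate under a standard ionic condition (0.1 M Cl⁻, 0.1 M Na⁺/K⁺) at pI and at pH 7.4. pKa was estimated in macro mode at 310 K.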

[6] = system: Hepatocyte; test: Cytotoxicity against Wistar rat hepatocytes harboring transporter Oatp1b2 assessed as appearance of polarized cell blebbing at 60 nM after 90 mins by differential interference contrast microscopy; assay type: ADME, cell-based; details: 1.5 h, 0.06 µM
[7] = Lipophilicity, logD at pI; assay type: physicochemical; details: octanol/water; how it was run: as §1
[8] = system: Hepatocyte; test: Cytotoxicity against Wistar rat hepatocytes harboring transporter Oatp1b2 assessed as appearance of polarized cell blebbing at 4 uM after 90 mins by differential interference contrast microscopy; assay type: ADME, cell-based; details: 1.5 h
[9] = system: Hepatocyte; test: Cytotoxicity against Wistar rat hepatocytes harboring transporter Oatp1b2 assessed as appearance of polarized cell blebbing at 80 nM after 90 mins by differential interference contrast microscopy; assay type: ADME, cell-based; details: 1.5 h, 0.08 µM
[10] = target: Serine/threonine-protein phosphatase 2A catalytic subunit alpha isoform (Oryctolagus cuniculus) (UniProt P67777); test: Displacement of [125]MC-YR from rabbit skeletal muscle protein phosphatase 2A after 1 hr; assay type: tissue-based; details: Muscle tissue
Sequence of Serine/threonine-protein phosphatase 2A catalytic subunit alpha isoform (Oryctolagus cuniculus) (P67777 whole entry, canonical isoform): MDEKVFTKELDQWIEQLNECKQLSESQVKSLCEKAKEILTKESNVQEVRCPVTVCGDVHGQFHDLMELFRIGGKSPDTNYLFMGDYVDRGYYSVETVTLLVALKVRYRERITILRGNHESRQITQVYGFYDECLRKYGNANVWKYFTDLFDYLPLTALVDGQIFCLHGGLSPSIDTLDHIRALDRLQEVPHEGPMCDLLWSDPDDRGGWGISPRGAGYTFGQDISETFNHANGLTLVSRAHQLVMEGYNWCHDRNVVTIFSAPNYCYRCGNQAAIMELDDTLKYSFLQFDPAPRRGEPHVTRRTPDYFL

SMILES	Activity [1]	Activity [2]	Stability [3]	Activity [4] [%]	logD ([5]; read-out: logD)	Activity [6]	logD [7]	logD [5]	Activity [8]	Activity [9]	Activity [10]
C=C1C(=O)N[C@H](C)C(=O)N[C@@H](CC(C)C)C(=O)N[C@@H](C(=O)O)[C@H](C)C(=O)N[C@@H](CCCNC(=N)N)C(=O)N[C@@H](/C=C/C(C)=C/[C@H](C)[C@H](Cc2ccccc2)OC)[C@H](C)C(=O)N[C@@H](C(=O)O)CCC(=O)N1C [MICROCYSTIN-LR] (R[Adda][d(γGlu)][NMeDha][dA]L[dAsp(3S-Me)]-OH; lactam N-7)	Toxic	Toxic									
C/C=C1/NC(=O)CC[C@H](C(=O)OCOC(=O)CC)NC(=O)[C@@H](C)[C@H](/C=C/C(C)=C/[C@H](C)[C@H](Cc2ccccc2)OC)NC(=O)[C@H](CCCNC(=N)N)NC(=O)[C@@H](C)[C@H](C(=O)OCOC(=O)CC)NC1=O	Toxic		Unstable	< 20	-0.7	Toxic	1.6				
C/C=C1/NC(=O)CC[C@H](C(=O)O)NC(=O)[C@@H](C)[C@H](/C=C/C(C)=C/[C@H](C)[C@H](Cc2ccccc2)OC)NC(=O)[C@H](CCC/N=C2/N=C(c3ccccc3)C(O)N2)NC(=O)[C@@H](C)[C@H](C(=O)O)NC1=O (some centres undefined)	Toxic			< 20			-1.4	-4.8	Toxic		
C/C=C1/C(=O)N[C@@H](C(=O)O)[C@H](C)C(=O)N[C@@H](CCCNC(=N)N)C(=O)N[C@@H](/C=C/C(C)=C/[C@H](C)[C@H](Cc2ccccc2)OC)[C@H](C)C(=O)N[C@@H](C(=O)O)CCC(=O)N1C [NODULARIN]	Toxic						-3.1			Toxic	
C=C1C(=O)N[C@H](C)C(=O)N[C@@H](CC(C)C)C(=O)C[C@@H](C(=O)O)[C@H](C)C(=O)N[C@@H](C)C(=O)N[C@@H](/C=C/C(C)=C/[C@H](C)[C@H](Cc2ccccc2)OC)[C@H](C)C(=O)N[C@@H](C(=O)O)CCC(=O)N1C [MICROCYSTIN-LA] ([NMeDha][dA][X1]A[Adda][dE]-OH; lactam N-6)							0.3				
C/C=C1/NC(=O)CC[C@H](C(=O)OCOC(C)=O)NC(=O)[C@@H](C)[C@H](/C=C/C(C)=C/[C@H](C)[C@H](Cc2ccccc2)OC)NC(=O)[C@H](CCCNC(=N)N)NC(=O)[C@@H](C)[C@H](C(=O)OCOC(C)=O)NC1=O	Toxic		Unstable	< 20	-2	Toxic	0.4				inactive
